Laboratory results as given in ChEMBL document CHEMBL1128597, “Picornavirus inhibitors: trifluoromethyl substitution provides a global protective effect against hepatic metabolism” (J Med Chem, 1995).

Assay: t1/2 in monkey liver microsomes
Assay type: ADME, Microsome
Details: simiiformes

Q: With `Cc1cc(-c2noc(C(F)(F)F)n2)cc(C)c1OCCCc1cc(CO)no1` as the molecule, how does the half-life read?
A: The half-life was greater than 2.5 h.

Q: With `Cc1cc(-c2noc(C3CC3)n2)cc(C)c1OCCCc1cc(C2CC2)no1` as the molecule, how does the half-life read?
A: Its half-life is greater than 2.5 h.

Q: With `Cc1cc(CCCOc2c(C)cc(-c3noc(C4CC4)n3)cc2C)on1` as the molecule, how does the half-life read?
A: Its half-life is 2.23 h.

Q: With `Cc1cc(CCCOc2c(C)cc(-c3noc(C(Cl)(Cl)Cl)n3)cc2C)on1` as the molecule, how does the half-life read?
A: Its half-life is 0.183 h.

Q: With `CCOc1nc(-c2cc(C)c(OCCCc3cc(C)no3)c(C)c2)no1` as the molecule, how does the half-life read?
A: Its half-life is greater than 2.5 h.

Q: Which half-life does the source give for `COCc1cc(CCCOc2c(C)cc(-c3noc(C(F)(F)F)n3)cc2C)on1` here?
A: The half-life was 1.58 h.

Q: Which half-life does the source give for `Cc1cc(-c2noc(C(F)(F)F)n2)cc(C)c1OCCCc1cccc(F)n1` here?
A: Its half-life is greater than 2.5 h.

Q: Which half-life does the source give for `CCOCc1cc(CCCOc2c(C)cc(-c3noc(C(F)(F)F)n3)cc2C)on1` here?
A: Its half-life is greater than 2.5 h.

Q: With `Cc1cc(-c2noc(C3CC3)n2)cc(C)c1OCCCc1cc(OCCO)no1` as the molecule, how does the half-life read?
A: The half-life was greater than 2.5 h.

Q: With `Cc1cc(CCCOc2c(C)cc(-c3noc(C(F)(F)F)n3)cc2C)on1` [PLECONARIL] as the molecule, how does the half-life read?
A: Its half-life is greater than 2.5 h.

Q: With `COCc1cc(CCCOc2c(C)cc(-c3noc(C4CC4)n3)cc2C)on1` as the molecule, how does the half-life read?
A: Its half-life is greater than 2.5 h.

Q: With `CC(=O)c1ccc(CCCOc2c(C)cc(-c3noc(C)n3)cc2C)o1` as the molecule, how does the half-life read?
A: Its half-life is 0.617 h.

Q: Which half-life does the source give for `Cc1cc(CCCOc2c(C)cc(-c3noc(C#N)n3)cc2C)on1` here?
A: Its half-life is 0.283 h.

Q: Which half-life does the source give for `Cc1cc(CCCOc2c(C)cc(-c3noc(CC(F)(F)F)n3)cc2C)on1` here?
A: The half-life was 0.533 h.

Q: With `Cc1nc(-c2cc(C)c(OCCCc3cccc(F)n3)c(C)c2)no1` as the molecule, how does the half-life read?
A: The half-life was 0.283 h.

Q: Which half-life does the source give for `Cc1cc(-c2noc(C(F)(F)F)n2)cc(C)c1OCCCc1cc(CS(C)(=O)=O)no1` here?
A: The half-life was greater than 2.5 h.

Q: Which half-life does the source give for `Cc1ccc(CCCOc2c(C)cc(-c3noc(C)n3)cc2C)cn1` here?
A: Its half-life is 1.37 h.

Q: With `Cc1cc(CCCOc2c(C)cc(-c3noc(C(F)F)n3)cc2C)on1` as the molecule, how does the half-life read?
A: Its half-life is 1.42 h.

Q: For `CCc1cc(CCCOc2c(C)cc(-c3noc(C4CC4)n3)cc2C)on1`, which half-life is on record?
A: Its half-life is 0.9 h.

Q: For `CCc1cc(CCCOc2c(C)cc(-c3noc(C)n3)cc2C)on1`, which half-life is on record?
A: The half-life was 0.183 h.

Q: For `Cc1nc(-c2cc(C)c(OCCCc3cc(C(F)(F)F)no3)c(C)c2)no1`, which half-life is on record?
A: Its half-life is 0.55 h.

Q: For `Cc1cc(CCCOc2c(C)cc(-c3noc(CF)n3)cc2C)on1`, which half-life is on record?
A: The half-life was 0.233 h.

Q: With `Cc1cc(CCCOc2c(C)cc(-c3noc(C(C)(F)F)n3)cc2C)on1` as the molecule, how does the half-life read?
A: Its half-life is 1.1 h.

Q: For `Cc1ccc(CCCOc2c(C)cc(-c3noc(C(F)(F)F)n3)cc2C)cn1`, which half-life is on record?
A: Its half-life is 1.97 h.

Q: With `CC(=O)c1ccc(CCCOc2c(C)cc(-c3noc(C(F)(F)F)n3)cc2C)o1` as the molecule, how does the half-life read?
A: The half-life was 1.05 h.

Q: For `Cc1cc(CCCOc2c(C)cc(-c3noc(C(N)=O)n3)cc2C)on1`, which half-life is on record?
A: Its half-life is 2.3 h.

Q: With `CCc1cc(CCCOc2c(C)cc(-c3noc(C(F)(F)F)n3)cc2C)on1` as the molecule, how does the half-life read?
A: The half-life was greater than 2.5 h.

Q: Which half-life does the source give for `Cc1cc(-c2noc(C3CC3)n2)cc(C)c1OCCCc1cc(CO)no1` here?
A: Its half-life is greater than 2.5 h.

Q: Which half-life does the source give for `Cc1cc(CCCOc2c(C)cc(-c3noc(C)n3)cc2C)on1` here?
A: The half-life was 0.45 h.

Q: Which half-life does the source give for `CCOc1cc(CCCOc2c(C)cc(-c3noc(C4CC4)n3)cc2C)on1` here?
A: The half-life was greater than 2.5 h.

Q: With `COc1nc(-c2cc(C)c(OCCCc3cc(C)no3)c(C)c2)no1` as the molecule, how does the half-life read?
A: The half-life was 0.55 h.

Q: With `Cc1cc(-c2noc(C(F)(F)F)n2)cc(C)c1OCCCc1cc(C[S+](C)[O-])no1` (centres undefined) as the molecule, how does the half-life read?
A: Its half-life is greater than 2.5 h.

Q: Which half-life does the source give for `COCc1cc(CCCOc2c(C)cc(-c3noc(C)n3)cc2C)on1` here?
A: The half-life was 0.5 h.

Assay: Tested for pharmacokinetic parameter in fasted Beagle dogs (Half-life) iv administration.
Assay type: ADME, organism-based, Canis lupus familiaris
Details: dog, in vivo
Method in brief: (§1)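 Single intravenous bolus of 10 mg/kg given to fasted beagle dogs. Plasma was extracted with hexane and assayed by GC with electron-capture detection or by reverse-phase HPLC, depending on the analyte. Concentrations below the minimum quantifiable level were ignored when computing means. Half-life and CL were derived from plasma profiles by model-independent methods, and AUC by the trapezoidal rule.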

Q: With `Cc1cc(CCCOc2c(C)cc(-c3noc(C(F)(F)F)n3)cc2C)on1` [PLECONARIL] as the molecule, how does the half-life read?
A: The half-life was 27 h.

Q: Which half-life does the source give for `Cc1cc(CCCCCOc2c(Cl)cc(C3=NCCO3)cc2Cl)on1` [WIN-54954] here?
A: The half-life was 7 h.

Assay: Tested for pharmacokinetic parameter in fasted Beagle dogs (Area Under Curve value) iv administration.
Assay type: ADME, organism-based, Canis lupus familiaris
Details: dog, in vivo
Method in brief: as §1

Q: With `Cc1cc(CCCOc2c(C)cc(-c3noc(C(F)(F)F)n3)cc2C)on1` [PLECONARIL] as the molecule, how does the AUC read?
A: The AUC was 11800 ng·h/mL.

Q: With `Cc1cc(CCCCCOc2c(Cl)cc(C3=NCCO3)cc2Cl)on1` [WIN-54954] as the molecule, how does the AUC read?
A: The AUC was 4910 ng·h/mL.

Assay: Tested for pharmacokinetic parameter in fasted Beagle dogs (Clearance value of the compound) iv administration.
Assay type: ADME, organism-based, Canis lupus familiaris
Details: dog, in vivo
Method in brief: as §1

Q: Which clearance does the source give for `Cc1cc(CCCOc2c(C)cc(-c3noc(C(F)(F)F)n3)cc2C)on1` [PLECONARIL] here?
A: The clearance was 12.8 mL/min/kg.

Q: With `Cc1cc(CCCCCOc2c(Cl)cc(C3=NCCO3)cc2Cl)on1` [WIN-54954] as the molecule, how does the clearance read?
A: Its clearance is 31.8 mL/min/kg.
